In brackets after ≈: the same amount, converted by molar mass.
Columns and labels:
[1] = tested on: Mycobacterium tuberculosis; test: Antibacterial activity against Mycobacterium tuberculosis H37Rv assessed as inhibition of bacterial growth after 7 days by alamar blue fluorescence-based broth microdilution assay; format: functional; settings: 168 h
Procedure, shortened: (§1)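 Mtb H37Rv grown to mid-exponential phase in Middlebrook 7H9 with OADC, 0.2% glycerol, 0.05% Tween-80. Compounds in DMSO (1%) tested at 8 concentrations; rifampin and isoniazid as positive controls. ~10^5 bacteria per well, 37°C for 7 d, then Alamar Blue for a further 24 h at 37°C. Fluorescence read at ex 544/em 590 nm. Data normalised to min/max inhibition controls; MIC90 taken from the dose-response curve.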

[2] = tested on: Mycobacterium tuberculosis; test: Antibacterial activity against Mycobacterium tuberculosis; format: functional; procedure, shortened: as §1
[3] = tested on: Mycobacterium tuberculosis; test: Antibacterial activity against Mycobacterium tuberculosis after 7 days by Alamar Blue assay; format: functional; settings: 168 h; procedure, shortened: as §1
[4] = target: Inosine-5'-monophosphate dehydrogenase (Mycobacterium tuberculosis (strain ATCC 25618 / H37Rv)) (UniProt P9WKI7); test: Uncompetitive inhibition of Mycobacterium tuberculosis H37Rv IMPDH assessed as reduction in NADH production preincubated for 5 mins followed by substrate IMP addition at increasing concentration measured for 32 mins in presence of a constant concentration of NAD+ by Lineweaver-Burk plot analysis
Sequence of Inosine-5'-monophosphate dehydrogenase (Mycobacterium tuberculosis (strain ATCC 25618 / H37Rv)) (P9WKI7 whole entry): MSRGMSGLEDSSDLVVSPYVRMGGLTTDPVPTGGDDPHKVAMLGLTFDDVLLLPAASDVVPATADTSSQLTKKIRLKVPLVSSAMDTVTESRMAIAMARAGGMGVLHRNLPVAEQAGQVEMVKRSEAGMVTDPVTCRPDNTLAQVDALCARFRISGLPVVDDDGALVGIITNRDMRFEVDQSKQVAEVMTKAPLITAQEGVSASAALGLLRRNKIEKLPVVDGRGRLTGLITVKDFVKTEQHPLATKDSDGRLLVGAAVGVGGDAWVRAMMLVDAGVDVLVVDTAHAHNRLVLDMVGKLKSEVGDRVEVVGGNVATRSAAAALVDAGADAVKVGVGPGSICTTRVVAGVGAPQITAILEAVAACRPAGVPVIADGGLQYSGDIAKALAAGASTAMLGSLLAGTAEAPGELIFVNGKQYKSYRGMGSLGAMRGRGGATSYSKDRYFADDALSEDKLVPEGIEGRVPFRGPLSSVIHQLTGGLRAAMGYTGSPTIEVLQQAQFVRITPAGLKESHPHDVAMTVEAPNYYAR

[5] = tested on: Mycobacterium tuberculosis; test: Antibacterial activity against Mycobacterium tuberculosis ATCC 27294 after 7 days by broth microdilution method; format: functional; settings: ATCC 27294, 168 h

Row | SMILES | MIC90 [1] | also measured
1 | CC(Oc1ccc(-c2cn(C)cn2)cc1)C(=O)Nc1nc(-c2ccc(I)cc2)c[nH]1 (stereo not given) | ≥ 50 µM | –
2 | Cc1n[nH]c(C)c1S(=O)(=O)Nc1ccc2c[nH]nc2c1 | – | MIC [2]: 2 µM (≈ 0.583 µg/mL)
3 | CC(Oc1ccc(-c2cn(C)cn2)cc1)C(=O)Nc1nc(-c2ccc(Br)cc2)c[nH]1 (stereo not given) | ≥ 50 µM | –
4 | O=C(C1CCCCC1)N1CCN(S(=O)(=O)c2ccc3cnccc3c2)CC1 | – | MIC [2]: 1.9 µM (≈ 0.736 µg/mL)
5 | COc1ccc(-c2c[nH]c(NC(=O)C(C)Oc3ccc(-c4cn(C)cn4)cc3)n2)cc1 (stereo not given) | ≥ 50 µM | –
6 | CC(Oc1ccc(-c2cn(C)cn2)cc1)C(=O)Nc1ccc(I)cc1 (stereo not given) | ≥ 50 µM | –
7 | COc1ccc(OC(C)C(=O)Nc2ccc(I)cc2)cc1 (stereo not given) | – | MIC [3]: 12.5 µM (≈ 4.97 µg/mL); alphaKi [4]: 0.603 µM
8 | C=C(C)c1cccc(C(C)(C)NC(=O)Nc2ccc(Cl)c(C(=O)N(C)C)c2)c1 | – | MIC [5]: 5 µM (≈ 2 µg/mL)
9 | CC(Oc1ccc(-c2cn(C)cn2)cc1)C(=O)Nc1nc(-c2ccccc2)c[nH]1 (stereo not given) | ≥ 50 µM | –
10 | CC(Oc1ccc(-c2cn(C)cn2)cc1)C(=O)Nc1nc(-c2ccc(N3CCOCC3)cc2)c[nH]1 (stereo not given) | ≥ 50 µM | –
11 | CC(Oc1ccc(-c2cn(C)cn2)cc1)C(=O)Nc1ccccc1 (stereo not given) | ≥ 50 µM | –
12 | CC(Oc1ccc(-c2cn(C)cn2)cc1)C(=O)Nc1nc(-c2ccc(Br)cc2)co1 (stereo not given) | ≥ 50 µM | –
13 | COc1c(C)c2c(c(O)c1C/C=C(\C)Cn1cc(COC[C@H]3O[C@@H](n4cnc5c(N)ncnc54)[C@H](O)[C@@H]3O)nn1)C(=O)OC2 | – | MIC [5]: 100 µM (≈ 60.9 µg/mL)
14 | C[C@H](Oc1ccc(-c2cn(C)cn2)cc1)C(=O)Nc1nc(-c2ccc(Br)cc2)c[nH]1 | ≥ 50 µM | –
